Results taken from ChEMBL document CHEMBL4385657, “A fragment-like approach to PYCR1 inhibition” (Bioorg Med Chem Lett, 2019).
Active and inactive are the calls of the source. The calls are words filed in the database; no cut-off is given here.

Tests used:
[1] = molecular target: T1, Pyrroline-5-carboxylate reductase 1, mitochondrial (Homo sapiens, UniProt P32322); assay: Inhibition of 6x-His-tagged and SUMO tagged human PYCR1 expressed in Escherichia coli BL21 (DE3) cells assessed as reduction in NADH oxidation incubated for 1 hr
T1 sequence (P32322 whole entry): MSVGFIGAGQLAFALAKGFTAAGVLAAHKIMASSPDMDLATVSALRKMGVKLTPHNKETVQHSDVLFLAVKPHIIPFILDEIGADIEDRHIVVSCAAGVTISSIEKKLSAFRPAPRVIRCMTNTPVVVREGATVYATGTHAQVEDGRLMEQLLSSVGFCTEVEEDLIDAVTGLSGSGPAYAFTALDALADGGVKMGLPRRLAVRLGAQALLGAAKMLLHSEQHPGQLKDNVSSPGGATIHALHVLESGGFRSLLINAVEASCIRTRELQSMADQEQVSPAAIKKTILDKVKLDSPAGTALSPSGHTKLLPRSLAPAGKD

SUM-159-PT [2] = assay: Effect on phenylalanine content in human SUM159PT cells at 1 to 100 uM by LC-MS analysis relative to control; format: ADME, cell-based
How it was run: (§1)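 Human breast cancer SUM-159-PT cells were incubated with test agent at 1, 5, 20 and 100 µM (or at 100 µM alone). The cells were then lysed, and proline and the essential amino acids were quantified by LC-MS. Each amino acid level was compared against an untreated control culture.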

SUM-159-PT [3] = assay: Effect on isoleucine content in human SUM159PT cells at 1 to 100 uM by LC-MS analysis relative to control; format: ADME, cell-based; how it was run: as §1
SUM-159-PT [4] = assay: Effect on valine content in human SUM159PT cells at 1 to 100 uM by LC-MS analysis relative to control; format: ADME, cell-based; how it was run: as §1
SUM-159-PT [5] = assay: Toxicity in human SUM159PT cells assessed as reduction in cell viability at 100 uM; format: cell-based
SUM-159-PT [6] = assay: Effect on methionine content in human SUM159PT cells at 1 to 100 uM by LC-MS analysis relative to control; format: ADME, cell-based; how it was run: as §1
SUM-159-PT [7] = assay: Effect on tryptophan content in human SUM159PT cells at 1 to 100 uM by LC-MS analysis relative to control; format: ADME, cell-based; how it was run: as §1
[8] = molecular target: T2, Amine oxidase [flavin-containing] B (Homo sapiens, UniProt P27338); assay: Inhibition of MAOB (unknown origin)
T2 sequence (P27338 whole entry): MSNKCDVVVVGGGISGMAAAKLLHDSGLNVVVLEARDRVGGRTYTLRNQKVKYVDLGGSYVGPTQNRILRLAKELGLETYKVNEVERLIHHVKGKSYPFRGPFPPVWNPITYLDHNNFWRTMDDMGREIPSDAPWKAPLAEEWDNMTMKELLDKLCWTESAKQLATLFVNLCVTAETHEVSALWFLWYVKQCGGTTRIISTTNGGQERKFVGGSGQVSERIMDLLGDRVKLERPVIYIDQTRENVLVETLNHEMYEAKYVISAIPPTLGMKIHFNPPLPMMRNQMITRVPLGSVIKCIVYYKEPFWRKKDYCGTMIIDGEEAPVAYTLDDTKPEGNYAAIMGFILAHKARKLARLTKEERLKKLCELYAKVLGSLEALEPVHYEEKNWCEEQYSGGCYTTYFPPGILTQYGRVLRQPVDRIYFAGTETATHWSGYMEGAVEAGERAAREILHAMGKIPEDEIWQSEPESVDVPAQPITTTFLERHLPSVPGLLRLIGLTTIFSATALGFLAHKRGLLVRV

SUM-159-PT [9] = assay: Effect on leucine content in human SUM159PT cells at 1 to 100 uM by LC-MS analysis relative to control; format: ADME, cell-based; how it was run: as §1
SUM-159-PT [10] = assay: Effect on valine content in human SUM159PT cells at 100 uM by LC-MS analysis relative to control; format: functional, cell-based; how it was run: as §1
SUM-159-PT [11] = assay: Effect on phenylalanine content in human SUM159PT cells at 100 uM by LC-MS analysis relative to control; format: functional, cell-based; how it was run: as §1
SUM-159-PT [12] = assay: Effect on isoleucine content in human SUM159PT cells at 100 uM by LC-MS analysis relative to control; format: functional, cell-based; how it was run: as §1
SUM-159-PT [13] = assay: Effect on methionine content in human SUM159PT cells at 100 uM by LC-MS analysis relative to control; format: functional, cell-based; how it was run: as §1
SUM-159-PT [14] = assay: Effect on tryptophan content in human SUM159PT cells at 100 uM by LC-MS analysis relative to control; format: functional, cell-based; how it was run: as §1
SUM-159-PT [15] = assay: Effect on leucine content in human SUM159PT cells at 100 uM by LC-MS analysis relative to control; format: functional, cell-based; how it was run: as §1

SMILES	IC50 [1]	other results
C#CCN(Cc1ccc(Br)cc1)S(C)(=O)=O	> 500 µM	–
C#CCN(C)Cc1ccc(C)cc1C	55 µM	–
C#CCN(Cc1ccc(Br)cc1)Cc1ccc(Br)cc1	92 µM	–
C#CCN(C)Cc1ccc(F)cc1	311 µM	–
C#CCN(C)Cc1cccc([N+](=O)[O-])c1	394 µM	–
CNCc1ccc(Br)cc1	161 µM	–
C#CCNCc1ccc(Br)cc1	99 µM	–
C#CCN(C)Cc1cc(Cl)cc(Cl)c1	> 500 µM	–
C#CCN(Cc1ccc(Br)cc1)C(C)C	> 500 µM	–
C#CCN(C)Cc1ccc(-c2ccc(F)cc2)cc1	211 µM	–
C#CCN(C)Cc1ccc(Br)cc1	–	Activity (SUM-159-PT [2]): Non-Toxic; Activity (SUM-159-PT [3]): Non-Toxic; Activity (SUM-159-PT [4]): Non-Toxic; Activity (SUM-159-PT [5]): Non-Toxic; Activity (SUM-159-PT [6]): Non-Toxic; Activity (SUM-159-PT [7]): Non-Toxic; IC50 [8]: 0.3 µM; Activity (SUM-159-PT [9]): Non-Toxic
C#CCN(Cc1ccc(Br)cc1)Cc1cc(C)no1	100 µM	–
C#CCN(C)Cc1ccc(Cl)c(Cl)c1	13.6 µM	–
C#CCN(C)Cc1ccc(Br)cc1OC	21 µM	–
C#CCN(C)Cc1ccc(OC)cc1OC	> 500 µM	–
C#CCN(C)Cc1ccc(C(C)=O)cc1	184 µM	–
CCCN(C)Cc1ccc(Br)cc1	337 µM	–
C#CCCN(C)Cc1ccc(Br)cc1	> 500 µM	–
C#CCN(Cc1ccc(Br)cc1)CC1CC1	> 500 µM	–
C=CCN(C)Cc1ccc(Br)cc1	> 500 µM	–
C#CCN(C)Cc1ccc(Br)cc1F	42 µM	–

SMILES	IC50 [1]	other results
C#CCN(C)Cc1ccc(Cl)cc1	13 µM	–
C#CCN1Cc2ccc(Br)cc2C1	> 500 µM	–
C#CCN(C)Cc1cc(Br)cs1	> 500 µM	–
C#CCN(C)Cc1ccc2ccccc2c1	21 µM	–
C#CCN(C)Cc1ccc(Cl)c(C(F)(F)F)c1	43 µM	–
C#CCN(C)Cc1ccc([N+](=O)[O-])cc1	43 µM	–
C#CCN(CCC=C)Cc1ccc(Br)cc1	> 500 µM	–
CC#CCN(C)Cc1ccc(Br)cc1	16 µM	–
C#CCN(CC)Cc1ccc(Br)cc1	58 µM	–
C#CCN(C)Cc1ccccc1 [PARGYLINE]	198 µM	Activity (SUM-159-PT [10]): inactive; Activity (SUM-159-PT [11]): inactive; Activity (SUM-159-PT [12]): inactive; Activity (SUM-159-PT [13]): inactive; Activity (SUM-159-PT [14]): inactive; Activity (SUM-159-PT [15]): inactive
CN(Cc1ccc(Br)cc1)CC1CC1	> 500 µM	–
C#CCN(C)Cc1ccc(Br)cc1Br	228 µM	–
C#CCN(C)Cc1ccc(C#N)cc1	> 500 µM	–
C#CC(C)N(C)Cc1ccc(Br)cc1 (centres undefined)	394 µM	–
C#CCN1CCc2cc(Br)ccc2C1	> 500 µM	–
C#CCN(C)Cc1c(Cl)cccc1Cl	> 500 µM	–
C#CCN(C)Cc1ccccc1Br	200 µM	–
C#CCN(C)Cc1ccc(C)cc1	40 µM	–
C#CCN(C)Cc1ccc(OC)cc1	38 µM	–
C#CCN(C)Cc1ccc(I)cc1	9.7 µM	–
C#CCN(C)Cc1ccc(Br)cc1Cl	34 µM	–

SMILES	IC50 [1]	other results
C#CCN(C)Cc1ccc(Cl)cc1Br	66 µM	–
C#CCN(C)Cc1ccc(F)cc1Br	> 500 µM	–
C#CCN(C)Cc1ccc(C(F)(F)F)cc1	65 µM	–
C#CCN(C)Cc1cc(C)no1	> 500 µM	–
C#CCN(C)Cc1ccc(Br)cc1C	38 µM	–
C#CCN(C)Cc1ccccc1[N+](=O)[O-]	> 500 µM	–
C#CCN(C)CCc1ccc(Br)cc1	> 500 µM	–
C#CCN(C)Cc1ccc(Cl)cc1Cl	9.2 µM	–
C#CCN(C)Cc1cccc(Br)c1	276 µM	–
C#CCN(CCC)Cc1ccc(Br)cc1	> 500 µM	–
CN(Cc1ccccc1)Cc1ccc(Br)cc1	> 500 µM	–
CN(CC#Cc1ccccc1)Cc1ccc(Br)cc1	71 µM	–
C#CCN(Cc1ccc(Br)cc1)C(C)=O	> 500 µM	–
C#CCN(CC(=O)OC(C)(C)C)Cc1ccc(Br)cc1	> 500 µM	–
C#CCN(C)Cc1ccc(C(C)C)cc1	142 µM	–
C#CCN(C)Cc1cccc(Cl)c1	52 µM	–
C#CCN(C)Cc1ccc(-c2ccccc2)cc1	315 µM	–
C#CCN(C)C(C)c1ccc(Br)cc1 (centres undefined)	316 µM	–
C#CCN(C)Cc1ccccc1Cl	139 µM	–
